pIC50: −log10 of the molar value.
Molecular target: N+/K+ ATPase alpha-4/beta-1 (Rattus norvegicus, UniProt Q64541)
Assay: Inhibition of recombinant rat Na+/K+-ATPase alpha4/beta1 expressed in baculovirus infected insect Sf9 cell membranes using [gamma-32P]ATP as substrate preincubated for 10 mins followed by substrate addition measured after 30 mins in presence of Na+, K+ and Mg2+ by liquid scintillation counting
Outline: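 Rat α/β1 isoforms were expressed in baculovirus-infected Sf9 cells (72 h, 27 °C), washed in 10 mM imidazole-HCl pH 7.5 with 1 mM EGTA, and homogenised. Homogenates were assayed in 120 mM NaCl, 30 mM KCl, 3 mM MgCl₂, 0.2 mM EGTA and 30 mM Tris-HCl pH 7.4. Reactions were started with 2 mM γ[³²P]-ATP (final) and run 30 min at 37 °C. Released ³²Pi was extracted as phosphomolybdate into isobutanol and scintillation counted. IC50 came from single-site dose–response fits.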

Chain of N+/K+ ATPase alpha-4/beta-1 (Q64541 whole entry, other chains not shown): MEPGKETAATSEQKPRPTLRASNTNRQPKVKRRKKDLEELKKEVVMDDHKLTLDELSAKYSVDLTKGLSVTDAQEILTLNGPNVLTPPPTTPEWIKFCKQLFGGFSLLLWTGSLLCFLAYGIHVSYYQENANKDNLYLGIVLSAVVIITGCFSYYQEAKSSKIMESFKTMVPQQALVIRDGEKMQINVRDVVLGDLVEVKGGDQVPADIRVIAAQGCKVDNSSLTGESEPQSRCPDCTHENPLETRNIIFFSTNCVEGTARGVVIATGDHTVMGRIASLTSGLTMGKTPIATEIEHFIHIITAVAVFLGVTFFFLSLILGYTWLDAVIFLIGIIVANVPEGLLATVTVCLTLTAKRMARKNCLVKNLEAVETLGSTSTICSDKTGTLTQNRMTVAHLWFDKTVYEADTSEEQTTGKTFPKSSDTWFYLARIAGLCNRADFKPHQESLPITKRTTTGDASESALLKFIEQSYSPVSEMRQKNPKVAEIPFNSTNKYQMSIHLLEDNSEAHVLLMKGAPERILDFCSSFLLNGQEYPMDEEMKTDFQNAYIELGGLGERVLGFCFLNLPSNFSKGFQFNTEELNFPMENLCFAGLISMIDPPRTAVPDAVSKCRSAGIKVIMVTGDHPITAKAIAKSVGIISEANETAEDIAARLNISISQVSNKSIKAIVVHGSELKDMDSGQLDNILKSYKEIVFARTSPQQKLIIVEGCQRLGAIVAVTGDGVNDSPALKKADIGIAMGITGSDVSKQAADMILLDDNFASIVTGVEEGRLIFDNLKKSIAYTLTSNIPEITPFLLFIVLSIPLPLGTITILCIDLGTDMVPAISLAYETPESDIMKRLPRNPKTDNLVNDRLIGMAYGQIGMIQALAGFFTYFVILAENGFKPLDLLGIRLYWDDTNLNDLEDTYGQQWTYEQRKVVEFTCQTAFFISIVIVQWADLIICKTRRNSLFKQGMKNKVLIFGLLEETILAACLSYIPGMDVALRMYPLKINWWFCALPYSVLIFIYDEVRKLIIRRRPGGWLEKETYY

Row | Compound | pIC50
1 | C[C@@H]1O[C@@H](O[C@H]2C[C@@H](O)[C@]3(CO)[C@H]4[C@H](O)C[C@]5(C)[C@@H](C(O)c6cn(Cc7ccc(F)cc7)nn6)CC[C@]5(O)[C@@H]4CC[C@]3(O)C2)[C@H](O)[C@H](O)[C@H]1O (mixture of isomers) | 7.36 to 7.89
2 | COCO[C@@H]1[C@H]2OC(C)(C)O[C@H]2[C@H](O[C@H]2C[C@H]3OC(C)(C)OC[C@]34[C@@H]3[C@@H](CC[C@]4(O)C2)[C@@]2(O)CC[C@H](C=O)[C@@]2(C)C[C@H]3OCOC)O[C@H]1C | 8.15 to 8.31
3 | COCO[C@@H]1[C@H]2OC(C)(C)O[C@H]2[C@H](O[C@H]2C[C@H]3OC(C)(C)OC[C@]34[C@@H]3[C@@H](CC[C@]4(O)C2)[C@@]2(O)CC[C@H](C(O)CO)[C@@]2(C)C[C@H]3OCOC)O[C@H]1C (mixture of isomers) | 5.43 to 5.68
4 | COCO[C@H]1C[C@H]2OC(C)(C)OC[C@]23[C@@H]2[C@@H](CC[C@]3(O)C1)[C@@]1(OCOC)CC[C@H](c3cn(Cc4ccccc4)nn3)[C@@]1(C)C[C@H]2OCOC | 8.16 to 8.30
5 | C[C@@H]1O[C@@H](O[C@H]2C[C@H]3OC(C)(C)OC[C@]34[C@H]3[C@H](O)C[C@]5(C)[C@@H](C6=CC(=O)OC6)CC[C@]5(O)[C@@H]3CC[C@]4(O)C2)[C@@H]2OC(C)(C)O[C@@H]2[C@H]1O | 8.37 to 8.40
6 | C[C@]12C[C@@H](O)[C@H]3[C@@H](CC[C@]4(O)C[C@@H](O)C[C@@H](O)[C@]34CO)[C@@]1(O)CC[C@@H]2c1cn(Cc2ccc(F)cc2)nn1 | 7.31 to 7.49
7 | C[C@]12C[C@@H](O)[C@H]3[C@@H](CC[C@]4(O)C[C@@H](O)C[C@@H](O)[C@]34CO)[C@@]1(O)CC[C@@H]2c1cn(Cc2ccc(Cl)cc2)nn1 | 7.37 to 7.49
8 | COCO[C@@H]1[C@H]2OC(C)(C)O[C@H]2[C@H](O[C@H]2C[C@H]3OC(C)(C)OC[C@]34[C@@H]3[C@@H](CC[C@]4(O)C2)[C@@]2(O)CC[C@H](C(O)c4cn(Cc5ccc(F)cc5)nn4)[C@@]2(C)C[C@H]3OCOC)O[C@H]1C (mixture of isomers) | 7.15 to 7.92
9 | C#CC(O)[C@H]1CC[C@]2(OCOC)[C@@H]3CC[C@]4(O)C[C@@H](OCOC)C[C@H]5OC(C)(C)OC[C@]54[C@H]3[C@H](OCOC)C[C@]12C (mixture of isomers) | 7.22 to 8.00
10 | C[C@@H]1O[C@@H](O[C@H]2C[C@@H](O)[C@]3(CO)[C@H]4[C@H](O)C[C@]5(C)[C@@H](C(O)c6cn(Cc7ccccc7)nn6)CC[C@]5(O)[C@@H]4CC[C@]3(O)C2)[C@H](O)[C@H](O)[C@H]1O (mixture of isomers) | 5.82 to 5.92
11 | COCO[C@H]1C[C@H]2OC(C)(C)OC[C@]23[C@@H]2[C@@H](CC[C@]3(O)C1)[C@@]1(OCOC)CC[C@H](C#N)[C@@]1(C)C[C@H]2OCOC | 4.43 to 4.80
12 | COCO[C@@H]1[C@H]2OC(C)(C)O[C@H]2[C@H](O[C@H]2C[C@H]3OC(C)(C)OC[C@]34[C@@H]3[C@@H](CC[C@]4(O)C2)[C@@]2(O)CC[C@H](C#N)[C@@]2(C)C[C@H]3OCOC)O[C@H]1C | 7.21 to 7.48
13 | COCO[C@H]1C[C@H]2OC(C)(C)OC[C@]23[C@@H]2[C@@H](CC[C@]3(O)C1)[C@@]1(OCOC)CC[C@H](C(=O)O)[C@@]1(C)C[C@H]2OCOC | 7.11 to 7.41
14 | COCO[C@H]1C[C@H]2OC(C)(C)OC[C@]23[C@@H]2[C@@H](CC[C@]3(O)C1)[C@@]1(OCOC)CC[C@H](C(O)C(F)(F)F)[C@@]1(C)C[C@H]2OCOC (mixture of isomers) | 5.23 to 5.25
15 | COc1ccc(-c2cn(C[C@H]3CC[C@]4(O)[C@@H]5CC[C@]6(O)C[C@@H](O)C[C@@H](O)[C@]6(CO)[C@H]5[C@H](O)C[C@]34C)nn2)cc1 | 4.41 to 4.82
16 | COCO[C@H]1C[C@H]2OC(C)(C)OC[C@]23[C@@H]2[C@@H](CC[C@]3(O)C1)[C@@]1(OCOC)CC[C@H](/C=N/O)[C@@]1(C)C[C@H]2OCOC | 8.54 to 8.85

Source: ChEMBL document CHEMBL4033781 (J Med Chem, 2018)
